The source of these data is ChEMBL document CHEMBL4715843, “NO-releasing STAT3 inhibitors suppress BRAF-mutant melanoma growth” (Eur J Med Chem, 2020).

Assay [1] concerns the target Signal transducer and activator of transcription 1-alpha/beta (Homo sapiens) (UniProt P42224). Put plainly: Inhibition of STAT1 phosphorylation at Y701 residues in human A-375 cells at 50 uM after 20 hrs by Western blotting analysis. In kind it is cell-based. The method, boiled down:
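A375 cells exposed to a dose range of inhibitor for 20 h (overnight), up to 50 µM; lysates immunoblotted for phospho-STAT1 Y701, phospho-STAT5 Y694 and phospho-STAT6 Y641, with actin and/or vinculin as loading controls.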
In general terms: A western blot detects proteins with antibodies after separation by electrophoresis.

Assay [2] concerns the target T1, Signal transducer and activator of transcription 3 (Homo sapiens, UniProt P40763). In words: Inhibition of STAT3 in human SB-590885-sensitive 451Lu cells assessed as reduction in PAX3 expression measured after 12 hrs by Western blot analysis. The settings on record: dose 10-25 µM. The method, boiled down:
(§1)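 451 Lu and MEL 1617 pairs, sensitive and resistant; resistant lines maintained in RPMI with 1 µM PLX4720. Treated with 10 and 25 µM for 12 h versus DMSO. Lysates (60 µg protein, 10% SDS-PAGE) immunoblotted for Ser727- and Tyr705-phospho-STAT3, total STAT3, total PAX3, with actin.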

The test system of assay [3] is HFF. Put plainly: Cytotoxicity against HFF assessed as inhibition of cell proliferation by MTS assay. It is filed as cell-based, Homo sapiens. The following applies: Homo sapiens, HFF; read-out: IC50. For orientation: Tetrazolium assays rely on reduction of a dye to a coloured formazan, in cell work by metabolically active cells.
Assay [4] relates to IGROV-1. In words: Anticancer activity against human IGROV-1 cells assessed as cell growth inhibition at 10 uM measured after 48 hrs by SRB assay relative to control. In kind it is functional. The following applies: read-out: GI. In outline:
(§2)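 NCI 60-cell-line screen. Cells in RPMI with 5% FBS were plated at 5,000–40,000 cells/well by doubling time and preincubated 24 h at 37 °C. Compound was added at a single 10 µM for 48 h, then cells were fixed with cold TCA (10% final) and stained with 0.4% SRB. Absorbance at 515 nm gave percent growth versus untreated control and time-zero cells.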
(In general: The SRB assay estimates cell density from bound dye.)

Assay [5] concerns the target T1, Signal transducer and activator of transcription 3. In words: Inhibition of STAT3 in human SB-590885-sensitive MEL1617 cells assessed as reduction in STAT3 transcriptional activity measured after 12 hrs by Dual-luciferase reporter gene assay. It is filed as cell-based. The method, boiled down: (§3)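 Cells co-transfected with inducible STAT3-responsive firefly luciferase and constitutive Renilla luciferase constructs (40:1) using Lipofectamine 3000. After 48 h, dose series in DMSO vehicle applied for 12 h, followed by dual-luciferase readout. Firefly signal normalized to Renilla and compared with untreated cells. Run in triplicate; IC50 taken from dose–response curves.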

The subject of assay [6] is MCF-10A. In words: Cytotoxicity against human MCF-10A cells assessed as inhibition of cell proliferation by MTS assay. The following applies: Homo sapiens, MCF-10A; read-out: IC50. It is filed as cell-based.
The target in assay [7] is T1, Signal transducer and activator of transcription 3. In words: Inhibition of STAT3 in human SB-590885-resistant MEL1617 cells assessed as reduction in PAX3 expression at 10 to 25 uM measured after 12 hrs by Western blot analysis. In kind it is cell-based. The following applies: dose 10-25 µM. The method, boiled down:
as §1

Assay [8] has the same target. In words: Inhibition of STAT3 phosphorylation at S727 residue in human SB-590885-resistant MEL1617 cells at 10 to 25 uM measured after 12 hrs by Western blot analysis. The following applies: dose 10-25 µM. In kind it is cell-based. In outline: as §1
The target is the same in assay [9]. In words: Inhibition of STAT3 phosphorylation at S727 residue in human SB-590885-resistant 451Lu cells measured after 12 hrs by Western blot analysis. The following applies: dose 10-25 µM. In outline:
as §1

In assay [10] the target is Mitogen-activated protein kinase; ERK1/ERK2 (Homo sapiens) (UniProt P27361+P28482). Put plainly: Inhibition of ERK1/2 phosphorylation in human A-375 cells at 5 to 50 uM after 12 hrs by Western blotting analysis. In kind it is cell-based. The following applies: dose 5-50 µM.
For assay [11], the system named is A-375. Put plainly: Cell cycle arrest in human A-375 cells assessed as accumulation at G1-phase at 25 uM measured after 24 hrs by […] (reference value: 55.5 to 56.2%). It is filed as functional.
The nature of assay [12]: Antiproliferative activity against human SB-590885-sensitive MEL1617 cells assessed as reduction in cell viability measured after 48 hrs by MTS assay. It is filed as functional, cell-based. The following applies: MEL1617, 48 h. In outline:
(§4)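 Melanoma lines were grown in RPMI-1640 with Glutamax at 37 °C and 5% CO2. The resistant 451 Lu-R and MEL 1617-R sublines were maintained with 1 µM PLX4720. Cells were incubated with vehicle or inhibitor over a dose range, and viability was read by MTS assay in triplicate.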

The nature of assay [13]: Drug metabolism in pH 7.4 phosphate buffer assessed as nitric oxide release at 100 uM measured after 2 hrs by Griess reagent based colorimetric method. In outline:
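Compound at 100 µM was held at room temperature in pH 7.4 phosphate buffer with 5 mM DTT and 2% DMSO for 2 or 48 h. Griess reagent was added, and after 30 min absorbance was read at 548 nm. NO release (mol NO/mol compound) was derived from a sodium nitrite calibration curve.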

Assay [14] is described as follows: Antiproliferative activity against human SB-590885-resistant MEL1617 cells assessed as reduction in cell viability measured after 48 hrs by MTS assay. It is filed as functional, cell-based. The following applies: Homo sapiens, MEL1617, 48 h; read-out: IC50. In outline: as §4
For assay [15], the system named is A-375. Put plainly: Cell cycle arrest in human A-375 cells assessed as accumulation at G2-phase at 10 uM measured after 24 hrs by […] (reference value: 9.14 to 10.5%). In kind it is functional.
Assay [16] addresses T1, Signal transducer and activator of transcription 3. Put plainly: Inhibition of STAT3 phosphorylation at S727 residue in human SB-590885-sensitive 451Lu cells measured after 12 hrs by Western blot analysis. The settings on record: dose 10-25 µM. In outline: as §1
The test system of assay [17] is LOX IMVI. Put plainly: Anticancer activity against human LOX IMVI cells assessed as cell growth inhibition at 10 uM measured after 48 hrs by SRB assay relative to control. It is filed as functional. The settings on record: read-out: GI. The method, boiled down: as §2
For assay [18], the target named is T1, Signal transducer and activator of transcription 3. Put plainly: Inhibition of STAT3 in human SB-590885-resistant 451Lu cells assessed as reduction in STAT3 transcriptional activity measured after 12 hrs by Dual-luciferase reporter gene assay. In outline: as §3
The test system of assay [19] is A-375. In words: Up regulation of p27kip1 expression in human A-375 cells measured after 24 hrs by Western blot analysis. It is filed as functional, cell-based. The following applies: dose 5-50 µM. In outline: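 A375 cells treated overnight (same as cell-cycle treatment, 24 h) with different doses, then lysed and immunoblotted for p27kip1, PAX3 and Cyclin D1.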

Assay [20] concerns A-375. Put plainly: Cell cycle arrest in human A-375 cells assessed as accumulation at G2-phase at 25 uM measured after 24 hrs by […] (reference value: 9.14 to 10.5%). In kind it is functional.
For assay [21], the target named is T1, Signal transducer and activator of transcription 3. In words: Inhibition of STAT3 in human SB-590885-sensitive 451Lu cells assessed as reduction in STAT3 transcriptional activity measured after 12 hrs by Dual-luciferase reporter gene assay. The method, boiled down: as §3
Assay [22] has as its system A-375. In words: Inhibition of colony formation in human A-375 cells measured over 10 days by crystal violet staining based assay. The settings on record: dose 0.1-10 µM, time 10.0 day. In kind it is functional, cell-based. The method, boiled down: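 A375 cells seeded at 2500/well in RPMI with 5% FBS, settled overnight, then given a dose series and grown 14 days (10 days in the results text). Fixed in 4% paraformaldehyde for 15 min, stained with 0.2% crystal violet in 20% methanol for 10 min, washed and imaged. Experiment run twice.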

The target of assay [23] is T1, Signal transducer and activator of transcription 3. Put plainly: Inhibition of STAT3 in human SB-590885-sensitive MEL1617 cells assessed as reduction in PAX3 expression at 10 to 25 uM measured after 12 hrs by Western blot analysis. In kind it is cell-based. The settings on record: dose 10-25 µM. The method, boiled down:
as §1

Active and inactive are the calls of the source. No cut-off for these calls is given here.

T1 sequence (P40763 whole entry): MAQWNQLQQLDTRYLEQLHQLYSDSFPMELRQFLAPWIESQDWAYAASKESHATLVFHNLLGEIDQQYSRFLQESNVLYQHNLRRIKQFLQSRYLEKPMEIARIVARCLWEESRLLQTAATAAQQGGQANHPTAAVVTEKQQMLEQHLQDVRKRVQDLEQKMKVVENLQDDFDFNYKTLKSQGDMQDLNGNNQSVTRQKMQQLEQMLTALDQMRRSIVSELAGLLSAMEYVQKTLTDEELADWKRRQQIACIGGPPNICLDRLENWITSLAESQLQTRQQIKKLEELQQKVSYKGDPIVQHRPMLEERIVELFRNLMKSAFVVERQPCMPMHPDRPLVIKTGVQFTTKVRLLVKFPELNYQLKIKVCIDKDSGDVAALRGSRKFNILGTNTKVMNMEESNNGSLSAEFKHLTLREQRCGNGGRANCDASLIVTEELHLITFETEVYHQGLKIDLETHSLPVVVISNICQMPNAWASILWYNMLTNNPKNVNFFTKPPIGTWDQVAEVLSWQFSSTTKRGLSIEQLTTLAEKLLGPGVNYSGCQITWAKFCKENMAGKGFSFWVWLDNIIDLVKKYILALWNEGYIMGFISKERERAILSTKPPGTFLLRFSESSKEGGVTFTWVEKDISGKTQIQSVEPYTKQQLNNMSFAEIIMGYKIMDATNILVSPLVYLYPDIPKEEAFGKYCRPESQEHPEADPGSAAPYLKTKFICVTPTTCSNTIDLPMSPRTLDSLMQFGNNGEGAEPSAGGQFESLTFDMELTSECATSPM
Chain of Mitogen-activated protein kinase; ERK1/ERK2 (Homo sapiens) (P27361 whole entry, looked up): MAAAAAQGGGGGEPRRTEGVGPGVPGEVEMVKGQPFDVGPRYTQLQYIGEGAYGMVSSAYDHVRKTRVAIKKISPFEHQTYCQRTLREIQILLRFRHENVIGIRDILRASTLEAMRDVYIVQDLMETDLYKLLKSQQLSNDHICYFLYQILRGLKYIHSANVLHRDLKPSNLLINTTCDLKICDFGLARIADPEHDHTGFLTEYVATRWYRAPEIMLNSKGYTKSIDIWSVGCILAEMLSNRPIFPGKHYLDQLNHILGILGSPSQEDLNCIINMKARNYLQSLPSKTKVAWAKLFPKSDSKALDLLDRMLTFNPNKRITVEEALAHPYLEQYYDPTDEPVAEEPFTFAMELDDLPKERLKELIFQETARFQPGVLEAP
Chain of Mitogen-activated protein kinase; ERK1/ERK2 (Homo sapiens) (P28482 whole entry, looked up): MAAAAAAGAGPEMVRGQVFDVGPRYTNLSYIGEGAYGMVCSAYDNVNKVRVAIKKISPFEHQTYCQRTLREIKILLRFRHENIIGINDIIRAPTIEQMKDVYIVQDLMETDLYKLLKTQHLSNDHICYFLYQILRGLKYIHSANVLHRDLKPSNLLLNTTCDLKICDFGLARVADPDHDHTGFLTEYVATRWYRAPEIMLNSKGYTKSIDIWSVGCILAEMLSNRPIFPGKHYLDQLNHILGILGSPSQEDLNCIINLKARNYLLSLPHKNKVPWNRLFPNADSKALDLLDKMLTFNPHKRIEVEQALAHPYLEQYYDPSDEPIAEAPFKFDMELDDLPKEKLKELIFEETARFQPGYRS
Chain of Signal transducer and activator of transcription 1-alpha/beta (Homo sapiens) (P42224 whole entry): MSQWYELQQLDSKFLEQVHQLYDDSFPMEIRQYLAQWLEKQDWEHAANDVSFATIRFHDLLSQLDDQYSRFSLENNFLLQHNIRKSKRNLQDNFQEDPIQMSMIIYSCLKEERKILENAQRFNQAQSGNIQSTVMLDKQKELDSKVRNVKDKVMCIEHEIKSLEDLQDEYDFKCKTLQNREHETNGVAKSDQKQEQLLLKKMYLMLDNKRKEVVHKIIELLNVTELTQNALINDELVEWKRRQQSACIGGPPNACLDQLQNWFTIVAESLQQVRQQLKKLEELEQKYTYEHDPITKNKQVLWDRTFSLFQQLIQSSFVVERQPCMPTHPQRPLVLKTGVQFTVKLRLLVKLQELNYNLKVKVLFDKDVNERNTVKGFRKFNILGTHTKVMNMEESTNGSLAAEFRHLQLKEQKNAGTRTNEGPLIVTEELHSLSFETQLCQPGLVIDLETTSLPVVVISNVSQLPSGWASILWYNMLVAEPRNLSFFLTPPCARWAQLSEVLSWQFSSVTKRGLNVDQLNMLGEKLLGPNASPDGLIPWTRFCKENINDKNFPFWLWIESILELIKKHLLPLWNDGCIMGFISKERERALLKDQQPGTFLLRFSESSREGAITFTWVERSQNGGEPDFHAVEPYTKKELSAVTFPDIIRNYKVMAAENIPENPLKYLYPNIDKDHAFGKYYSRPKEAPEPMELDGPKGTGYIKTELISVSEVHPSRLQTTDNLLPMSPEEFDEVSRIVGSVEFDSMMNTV

For the molecule `C=CCn1c(SCC(=O)Nc2ccc(/C(C)=N\O)cc2)nnc1-c1cc(-c2ccccc2)nc2ccccc12`, the inhibition entry in [1] and in [10] was “inactive” each time. The inhibition entry in assay [2], in assay [9], in assay [16] and in assay [22] was “Dose-dependent effect” each time. The IC50 is 54.4 µM in assay [3]; 10.3 µM in assay [5]; 100 µM in assay [6]; 8.4 µM in assay [12]; 10.8 µM in [14]; 4.7 µM in [18]. The IC50 in assay [21] was 6.3 µM. The inhibition of growth at 10 µM in assay [4] and in assay [17] was 76% in each case. The inhibition result in [7], in [8] and in assay [23] was “Active” throughout. The Activity is 75.4% in assay [11], 14.9% in assay [15], “Dose-dependent effect” in [19] and 11.2% in assay [20]. Besides, in assay [13], the Drug metabolism turned out to be 15%.

With `C=CCn1c(SCC(=O)Nc2ccc(/C(C)=N\O)cc2)nnc1-c1cc(-c2ccc(Cl)cc2)nc2ccccc12`, the inhibition entry in assay [1] and in assay [10] was “inactive” throughout. For the same molecule, the inhibition result in assay [2], in [9], in assay [16] and in [22] was “Dose-dependent effect” each time. The IC50 in assay [3] turned out to be 200 µM; in assay [5] it was 21.4 µM; in [6] it was 92.9 µM; in assay [12], 46.1 µM; in [14], 54.1 µM; in assay [18] it was 17 µM. Also, the IC50 in assay [21] is 7.9 µM. Further, the inhibition of growth at 10 µM in assay [4] and in assay [17] was 100% each time. The inhibition entry in assay [7], in assay [8] and in [23] was “Active” each time. The Activity in assay [11] is 61.1%; in assay [15], 14.9%; in assay [19], “Dose-dependent effect”; in assay [20], 15.7%. The Drug metabolism in assay [13] is 15%.

What is called IC50 is the concentration that gives 50% inhibition.
